# Measured values: the EternaBench riboswitch data
# Tested on: MS2 coat protein
# Test: apparent Kd, MS2 coat protein; higher = weaker binding; RNA-MaP array; FMN 200 µM where present
# Method in brief: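 Green signal from SNAP-549-labelled MS2 coat protein was normalised to red-channel RNA signal and to the median Fmax of control clusters. The protein was titrated from 0.7 or 1.5 nM, doubling to 3 µM, without and then with constant ligand, over designs transcribed by stalled E. coli RNA polymerase on Illumina sequencing-chip clusters, in 100 mM Tris-HCl pH 7.5, 80 mM KCl, 4 mM MgCl2, BSA, DTT, yeast tRNA and Tween-20. The apparent Kd is the median of filtered per-cluster binding-curve fits.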
# [1] = designed as: OFF switch for flavin mononucleotide, no ligand
# [2] = ligand present: flavin mononucleotide, designed as: OFF switch for flavin mononucleotide
# [3] = designed as: ON switch for flavin mononucleotide, no ligand
# [4] = ligand present: flavin mononucleotide, designed as: ON switch for flavin mononucleotide
Sequence,apparent Kd [1] [µM],apparent Kd [2] [µM],apparent Kd [3] [µM],apparent Kd [4] [µM]
ACGUUUUAUGCAGGAUAUUGAAAUAUAUUUAAACAAGAAGGGCAAUACAUGAGGAUCACCCAUGUCAGCAUGGUAUUUAAGUUC,0.0439,0.0454,–,–
AUUUAAAAGCAGAAGGGCAAGGUGGAUCCCUCACAUGAGGAUCACCCAUGUCUAGGCUUUACCGUGCAGGAUAUGCAAGUAAUA,–,–,0.026,0.0585
CAGAUAGGUGUGAGGAUAUAUCGUUAGCAAUGGCUAUAGAAGGCACAUGAGGAUCACCCAUGUGAGAUUGGCGU,0.0213,0.0205,–,–
CGUGAAGGCUGGCCGAUAUAGUCGAGAAGGGUCCACAUGAGGAUCACCCAUGUGAGCCUUGGUGGACAGGAUAUCGAUGGCCGU,0.0467,0.0152,–,–
AAAAAAAAAAUGCAGGAUAUGGGAAAAAAAACAUGAGGAUCACCCAUGUAAAAAAAAAAAAAAAACUAGAAGGGUAAAAAAAAAAA,–,–,0.0803,0.0623
AUAAGGUUCUUCAAGGUGCUACAUGAGGAUCACCCAUGUGAGAGAAGGGCCCGUGGACUUGGAGGGUAGGAUAUCUCCAUGCGU,0.00832,0.0101,–,–
GUGGUCAGACAUGAGGAUCACCCAUGUGGAAUAAAUAAGGAAUAGGAUAUGGAAUAUAGGAUAUACCAGAAGGGUUGGUUGGUG,–,–,0.0984,0.114
CAGAAGUCAGGAUAUCCAUGGCGGCACUUGCGUGGUGGCGUGGAGAAGGGACAUGAGGAUCACCCAUGUAAAGU,0.0587,0.0617,–,–
GUGAAACAUGAGGAUCACCCAUGUGAGGAUAUGUUUUAGUACUGGAGACAGUACAUCUAUAGAAGGCACAAUGG,0.0683,0.0891,–,–
GCAUGGGCCGUCAGGAUAUAGGCGCCGUGAAGGUAUUAGAAGGGACAUGAGGAUCACCCAUGUAUGAGAAAAGA,0.0367,0.0427,–,–
UCCUUGUCCUGAGGAUAUCCGUGGUUACCGACAGGAGAAGGCAGGACAUGAGGAUCACCCAUGUACCCAGAAAACGUGCAGAGU,0.133,0.21,–,–
GGGCCCGGAGGAUAUACAUGAGGAUCACCCAUGUACCCGGGUUUUAUUGGGCCCGGGUGUAGAAGGUUGGGCCC,0.0141,0.0133,–,–
AUUGAUGUUGAGGAUAUGCUUUUAUUUAUAAUAGCAGAAGGCGAUACAUGAGGAUCACCCAUGUUCAUGGUAGU,0.0622,0.067,–,–
UCCCUGUGAGGAUAUCUCGUUCCGGUGAAAUUAGCUAGAUGGGAGAAGGCACAUGAGGAUCACCCAUGUGACGA,0.022,0.0266,–,–
GGAUAGGACAGAGGAUAUACGUGCUAGAGAUACUAGCAACAUUUCCUCACAUGAGGAUCACCCAUGUAGAAGGCUGUCCUAUCG,0.00816,0.19,–,–
GUCGCUAGAGGAUAUACAAUGGUAUAUGAUCCUAGUGACAUACAUGAGGAUCACCCAUGUAGAAGGCUAGUAAU,0.0242,0.0217,–,–
ACAUGAGGAUCACCCAUGUUAUUUGGGAAUUAAUUUAUUUGUAGAAGGAUGUUUUCUUGUUAGUCAUAGGAUAUACUAUUAAAU,0.0407,0.0344,–,–
UCAUUUAUCACAGGAUAUAUUAGUAUACAGUUGUUUGGUUAUUACAUAUUAAUAGAAGGGUGGAACAUGAGGAUCACCCAUGUA,–,–,0.616,0.282
GCACGAGACUAAGGAUAUGGUGUACCUACAUGUAACAUGAGGAUCACCCAUGUGGUAAGUAUGAUUCAGAAGGUAGAGACGUGC,–,–,0.0332,0.02
CCACGUCCCAUUAACAUGAGGAUCACCCAUGUCAAAAGACAUGAGGAUAUGCAUCCUAAUUGGAUGCAGAAGGCAUGGACGUGG,–,–,0.814,0.0871
AUCAGCUCGUCAGGAUAUACGUAACUGCGUCAGCAGUGUGGUAAGAUCACAUGAGGAUCACCCAUGUAGAAGGGACGAGCUGAU,–,0.529,–,–
AUAUGUAACUAGGAUAUCAGCAUACUUCAAUGUUGAGAAGGAGUUACAUGAGGAUCACCCAUGUAUCCAACAUG,0.0405,0.0286,–,–
UGCAUUACUUAGAAGGGAUAUAUAUAAUUUUAAUCAGGAUAUAGAUACAAUACAACAUGAGGACAUGAGGAUCACCCAUGUAUU,–,–,0.0199,0.014
AUGAGGUCAGGAUAUGCAUGGCGGGACUUGCGUCGUGGCGUGGAGAAGGGACAUGAGGAUCACCCAUGUGGAGG,0.108,0.0883,–,–

Sequence,apparent Kd [1] [µM],apparent Kd [2] [µM],apparent Kd [3] [µM],apparent Kd [4] [µM]
GAGCUCGAUGAGAAGGGUUACAUGAGGAUCACCCAUGUCGACCUUGGCGUAACAGGAUAUCAUCGGACUCAGUGCGUUGACCCA,0.0256,0.137,–,–
UAAUAUUUAUAAUAUUAUUACAUUAGAAGGCUAGACAUGUGGAUACAUGAGGAUCACCCAUGUAUAGAGGAUAUAGACAUAUAU,0.0295,0.0799,–,–
UGAGCCUCGUGAGGAUAUACAUGAGGAUCACCCAUGUAAUAAGAUCAACGGAGGAAACUCCGAAUGUAGAAGGCACGAGGCUCA,0.0409,0.393,–,–
CCAUCAGCGGGCGUAUCGGUUGGACAUGAGGAUCACCCAUGUAGAAGGACAGGUGUAUUUCGGCUGUAGGAUAUACAUUUGGUG,0.026,0.0799,–,–
AAUAUGUUGCAGAAGGUUAUUUUUAUAACGAUCCACUUGACAUGAGGAUCACCCAUGUAAUUGUUGAAGGAUAUGCAAUAUAUU,0.00679,0.00711,–,–
AAAUUUAACGAAGGAUAUGCUGACAUGAGGAUCACCCAUGUGUGCCUUGUGUUACUGAUUAGGAAGCAGAAGGUCGUAUACAUA,0.831,0.414,–,–
CUAUAUAAUACCUCAUGUACAUGAGGAUCACCCAUGUUAACUUAGGAUAUAUUUAUAUUAAUAAAGUAGAAGGAAGUACUAUUU,0.0233,0.0194,–,–
AGCUACGUUUCGUAGCAGCUAGGUGAGGAUAUUCAAAAUUUCACAUGAGGAUCACCCAUGUAUGUGAAGAAGGCGCCUAGAAAG,–,–,0.00729,0.00474
GAUUAACAUGAGGAUCACCCAUGUGAGGAUAUGAACUUGCCCACUUACCCUUUAGAGUUUAGAAGGCGCAUUUC,0.0189,0.019,–,–
ACUCGACAUGAGGAUCACCCAUGUGAGGAUAUCGUUAUUUACUUUGUUUAUAGUAUCUCGAGAAGGCACAUUUG,0.0181,0.0546,–,–
UCGUAUACACAAGGAUAUCAAUGAUUUGUGGAUCCUACAUGAGGAUCACCCAUGUUUUUAUAUUUUGAGAAGGUGUAGUGUCUU,–,–,0.417,0.608
AACAGCUCGUCAGGAUAUAUUUUCAUUAUAUGUAUUUAUGUACAUGAGGAUCACCCAUGUUGUUUGUAGAAGGGACGAGCUGAA,0.0136,0.0114,–,–
GCACUGGAUGUAGGAUAUCAGGACGAUAAGUCCUGAGAAGGACAUGAGGAUCACCCAUGUAAAACUCACCAGUGCUAUAAUAUA,0.0128,0.0177,–,–
UUUAUUAAUUAGAAGGCUUGAUGAAUUACAAUAGACAUGAGGAUCACCCAUGUGUAUUCAUGUCAAGAGGAUAUAGUCAUAUAU,–,–,0.0113,0.00638
GCAGCGUAUGUAGGAUAUCGGUCAGUUUCUGACCGAGAAGGACAUGAGGAUCACCCAUGUAAAUUACCGACUUUGUCGGGCUGC,0.00667,0.00862,–,–
GGGCCCGGAGGAUAUACAUGAGGAUCACCCAUGUAGGGUUUGGGUAUUCCCGGGCCCUGUAGAAGGCCGGGCCC,0.0171,0.0225,–,–
AAAAUACAUGAGGAUCACCCAUGUCAGGAUAUUCCUGCAGCCUUGAAUAUGGGCUGGUGAAGAAGGGACGGUGA,0.0401,0.105,–,–
GUCAGCUCGUGAGGAUAUACAACACUGCUUCGGCAGUGUAUCAAGAUCACAUGAGGAUCACCCAUGUAGAAGGCACGAGCUGAU,0.0132,0.234,–,–
CGAUGACAAAGUCAUCGAUAACGAACAUGAGGAUCACCCAUGUAGGAUAUGCUACUCAAAGAGUAGCAGAAGGACAUGUGUCUU,0.0317,0.154,–,–
UGAUCUCGGGUUAGGAUAUACUGACAACAUAGACAGUAGAAGGAACAUGAGGAUCACCCAUGUGCAUUAACCAU,0.0251,0.0593,–,–
AAAAAACAUGAGGAUCACCCAUGUAAGGAUAUCGUGCAGAAAAAAAAAAAAAACUGCACGAGAAGGUACAAGGA,0.0744,0.108,–,–
ACGACUGUCAUAGGAUAUGGUUACAUGAGGAUCACCCAUGUCAAGGGUCUAACUAAGUAUAGCUACUAGAAGGAUGAUAGUCGA,0.143,0.116,–,–
CGGCCCGAUCGAGGAUAUAAGUCUAGGACAUGAGGAUCACCCAUGUAUGUCUUAGAAGGCGAUCGGGCCAGCCUGUUACAGGCA,–,–,0.0285,0.00643
UGGGAUGGCUAGAAGGCUCCGUAAACUACAGGGAGAGGAUAUGGCACAUGAGGAUCACCCAUGUGUACCUGUAGGUGAUCCACA,0.019,0.0908,–,–
